Values after ≈ are worked out from the molar mass of the structure shown.
Columns and labels:
Type in all cases: functional
[1] = tested on: Staphylococcus aureus; assay: Antibacterial activity against methicillin-resistant Staphylococcus aureus after 18 hrs by NCCLS agar dilution method
Outline: (§1)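 Clinical isolates were tested by agar dilution on Mueller-Hinton agar with drug dilutions from 0.12 to 64 µg/ml. Test compounds were dissolved in 80% DMSO in water. Final inoculum was 10^7 CFU/ml, incubated at 35 °C for 18 h. MIC was the lowest concentration inhibiting visible growth.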

[2] = tested on: Staphylococcus aureus; assay: Antibacterial activity against methicillin-susceptible Staphylococcus aureus after 18 hrs by NCCLS agar dilution method; outline: as §1
[3] = tested on: Moraxella catarrhalis; assay: Antibacterial activity against Moraxella catarrhalis clinical isolate 255 after 18 hrs by NCCLS agar dilution method; details: clinical isolate 255, 18 h
Outline: (§2)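 NCCLS agar dilution on Mueller-Hinton agar with 5% sheep blood added to support growth. Drug dilutions 0.12–64 µg/ml. Test agents in 80% DMSO in water, linezolid in 40% water in ethanol. Final inoculum 10^7 CFU/ml, 18 h at 35 °C. MIC read as the lowest concentration with no visible growth.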

[4] = tested on: Enterococcus; assay: Antibacterial activity against vancomycin-susceptible Enterococcus after 18 hrs by NCCLS agar dilution method; outline: as §1
[5] = tested on: Enterococcus; assay: Antibacterial activity against vancomycin-resistant Enterococcus after 18 hrs by NCCLS agar dilution method; outline: as §1
[6] = tested on: Escherichia coli; assay: Antibacterial activity against Escherichia coli ATCC 25922 after 18 hrs by NCCLS agar dilution method; details: ATCC 25922, 18 h
Outline: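 Agar dilution per NCCLS on Mueller-Hinton agar, drug dilutions 0.12–64 µg/ml. Linezolid dissolved in 40% water in ethanol, vancomycin in water, test agents in 80% DMSO in water. Inoculum 10^7 CFU/ml (final), incubated 35 °C for 18 h. MIC is the lowest concentration preventing visible growth.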

[7] = tested on: Moraxella catarrhalis; assay: Antibacterial activity against Moraxella catarrhalis clinical isolate 36 after 18 hrs by NCCLS agar dilution method; details: clinical isolate 36, 18 h; outline: as §2
[8] = tested on: Moraxella catarrhalis; assay: Antibacterial activity against Moraxella catarrhalis clinical isolate 2824 after 18 hrs by NCCLS agar dilution method; details: clinical isolate 2824, 18 h; outline: as §2
[9] = tested on: Streptococcus pneumoniae; assay: Antibacterial activity against penicillin-resistant Streptococcus pneumoniae after 18 hrs by NCCLS agar dilution method
Outline: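 Agar dilution was run on Mueller-Hinton agar supplemented with 5% sheep blood, with drug dilutions from 0.12 to 64 µg/ml. Test compounds were dissolved in 80% DMSO in water. Final inoculum was 10^7 CFU/ml, incubated at 35 °C for 18 h. MIC was the lowest concentration preventing visible growth.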

[10] = tested on: Staphylococcus; assay: Antibacterial activity against methicillin-resistant coagulase-negative Staphylococcus after 18 hrs by NCCLS agar dilution method; outline: as §1
[11] = tested on: Moraxella catarrhalis; assay: Antibacterial activity against Moraxella catarrhalis clinical isolate 125 after 18 hrs by NCCLS agar dilution method; details: clinical isolate 125, 18 h; outline: as §2
[12] = tested on: Staphylococcus aureus; assay: Antibacterial activity against Staphylococcus aureus ATCC 25923 after 18 hrs by […] in presence of human plasma; details: ATCC 25923, Plasma
Outline: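 To gauge plasma protein binding and/or plasma instability, MIC was determined in Mueller-Hinton broth containing 50% human plasma. Linezolid served as a reference agent. Ratio compares this MIC with the MIC obtained without plasma.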

[13] = tested on: Moraxella catarrhalis; assay: Antibacterial activity against Moraxella catarrhalis ATCC 8176 after 18 hrs by NCCLS agar dilution method; details: ATCC 8176, 18 h; outline: as §2
[14] = tested on: Haemophilus influenzae; assay: Antibacterial activity against Haemophilus influenzae ATCC 49247 after 18 hrs by NCCLS agar dilution method; details: ATCC 49247, 18 h; outline: as §2
[15] = tested on: Moraxella catarrhalis; assay: Antibacterial activity against Moraxella catarrhalis clinical isolate 1 after 18 hrs by NCCLS agar dilution method; details: clinical isolate 1, 18 h; outline: as §2
[16] = tested on: Staphylococcus; assay: Antibacterial activity against methicillin-susceptible coagulase-negative Staphylococcus after 18 hrs by NCCLS agar dilution method; outline: as §1
[17] = tested on: Moraxella catarrhalis; assay: Antibacterial activity against Moraxella catarrhalis clinical isolate 3447 after 18 hrs by NCCLS agar dilution method; details: clinical isolate 3447, 18 h; outline: as §2
[18] = tested on: Moraxella catarrhalis; assay: Antibacterial activity against Moraxella catarrhalis clinical isolate 138 after 18 hrs by NCCLS agar dilution method; details: clinical isolate 138, 18 h; outline: as §2
[19] = tested on: Staphylococcus aureus; assay: Antibacterial activity against Staphylococcus aureus ATCC 25923 after 18 hrs by NCCLS agar dilution method; details: ATCC 25923, 18 h
Outline: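 Plain Mueller-Hinton agar, agar dilution per NCCLS, concentrations 0.12–64 µg/ml. Test agents in 80% DMSO in water, linezolid in 40% water in ethanol, vancomycin in water. Final inoculum 10^7 CFU/ml, 35 °C for 18 h. MIC = lowest concentration inhibiting visible growth.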

[20] = tested on: Moraxella catarrhalis; assay: Antibacterial activity against Moraxella catarrhalis clinical isolate 112 after 18 hrs by NCCLS agar dilution method; details: clinical isolate 112, 18 h; outline: as §2
[21] = tested on: Staphylococcus aureus; assay: Ratio of PH027 MIC to compound MIC for methicillin-susceptible Staphylococcus aureus
[22] = tested on: Staphylococcus; assay: Ratio of PH027 MIC to compound MIC for methicillin-susceptible coagulase-negative Staphylococcus
[23] = tested on: Enterococcus; assay: Ratio of PH084 MIC to compound MIC for vancomycin-susceptible Enterococcus
[24] = tested on: Moraxella catarrhalis; assay: Ratio of linezolid MIC to compound MIC for Moraxella catarrhalis ATCC 8176
[25] = tested on: Staphylococcus; assay: Ratio of PH084 MIC to compound MIC for methicillin-susceptible coagulase-negative Staphylococcus
[26] = tested on: Staphylococcus; assay: Ratio of linezolid MIC to compound MIC for methicillin-susceptible coagulase-negative Staphylococcus
[27] = tested on: Streptococcus pneumoniae; assay: Ratio of PH084 MIC to compound MIC for penicillin-resistant Streptococcus pneumoniae
[28] = tested on: Streptococcus pneumoniae; assay: Ratio of linezolid MIC to compound MIC for penicillin-resistant Streptococcus pneumoniae
[29] = tested on: Staphylococcus aureus; assay: Ratio of PH084 MIC to compound MIC for methicillin-susceptible Staphylococcus aureus
[30] = tested on: Enterococcus; assay: Ratio of PH027 MIC to compound MIC for vancomycin-susceptible Enterococcus
[31] = tested on: Streptococcus pneumoniae; assay: Ratio of PH027 MIC to compound MIC for penicillin-resistant Streptococcus pneumoniae
[32] = tested on: Enterococcus; assay: Ratio of linezolid MIC to compound MIC for vancomycin-susceptible Enterococcus
[33] = tested on: Staphylococcus aureus; assay: Ratio of linezolid MIC to compound MIC for methicillin-susceptible Staphylococcus aureus

## Cc1cn(C[C@H]2CN(c3ccc(N4CCN(C(=O)CNC(=O)c5ccccc5)CC4)c(F)c3)C(=O)O2)nn1
[1]
  MIC: 0.5 µg/mL (≈ 0.959 µM)
[2]
  MIC: 0.5 µg/mL (≈ 0.959 µM)
[3]
  MIC: 4 µg/mL (≈ 7.67 µM)
[4]
  MIC: 0.5 µg/mL (≈ 0.959 µM)
[5]
  MIC: 0.5 µg/mL (≈ 0.959 µM)
[6]
  MIC: > 64 µg/mL
[7]
  MIC: 4 µg/mL (≈ 7.67 µM)
[8]
  MIC: 4 µg/mL (≈ 7.67 µM)
[9]
  MIC: 2 µg/mL (≈ 3.83 µM)
[10]
  MIC: 0.5 µg/mL (≈ 0.959 µM)
[11]
  MIC: 4 µg/mL (≈ 7.67 µM)
[12]
  MIC: 16 µg/mL
[13]
  MIC: 8 µg/mL (≈ 15.3 µM)
[14]
  MIC: 32 µg/mL (≈ 61.4 µM)
[15]
  MIC: 4 µg/mL (≈ 7.67 µM)
[16]
  MIC: 0.5 µg/mL (≈ 0.959 µM)
[17]
  MIC: 4 µg/mL (≈ 7.67 µM)
[18]
  MIC: 4 µg/mL (≈ 7.67 µM)
[19]
  MIC: 1 µg/mL (≈ 1.92 µM)
[20]
  MIC: 4 µg/mL (≈ 7.67 µM)

## Cc1cn(C[C@H]2CN(c3ccc(N4CCN(C(=O)CNC(=O)c5cccnc5)CC4)c(F)c3)C(=O)O2)nn1
[1]
  MIC: 1 µg/mL (≈ 1.91 µM)
[2]
  MIC: 1 µg/mL (≈ 1.91 µM)
[3]
  MIC: 4 µg/mL (≈ 7.65 µM)
[4]
  MIC: 1 µg/mL (≈ 1.91 µM)
[5]
  MIC: 1 µg/mL (≈ 1.91 µM)
[6]
  MIC: > 64 µg/mL
[7]
  MIC: > 4 µg/mL
[8]
  MIC: 8 µg/mL (≈ 15.3 µM)
[9]
  MIC: 0.25 µg/mL (≈ 0.478 µM)
[10]
  MIC: 1 µg/mL (≈ 1.91 µM)
[11]
  MIC: 4 µg/mL (≈ 7.65 µM)
[12]
  MIC: 4 µg/mL
[13]
  MIC: 8 µg/mL (≈ 15.3 µM)
[14]
  MIC: 8 µg/mL (≈ 15.3 µM)
[15]
  MIC: > 4 µg/mL
[16]
  MIC: 1 µg/mL (≈ 1.91 µM)
[17]
  MIC: 8 µg/mL (≈ 15.3 µM)
[18]
  MIC: 4 µg/mL (≈ 7.65 µM)
[19]
  MIC: 2 µg/mL (≈ 3.83 µM)
[20]
  MIC: 4 µg/mL (≈ 7.65 µM)

## Cc1cn(C[C@H]2CN(c3ccc(N4CCN(C(=O)CNC(=O)c5ccc([N+](=O)[O-])o5)CC4)c(F)c3)C(=O)O2)nn1
[1]
  MIC: 0.06 µg/mL (≈ 0.108 µM)
[21]
  Ratio: 4
[22]
  Ratio: 4
[2]
  MIC: 0.06 µg/mL (≈ 0.108 µM)
[3]
  MIC: 1 µg/mL (≈ 1.8 µM)
[4]
  MIC: 0.25 µg/mL (≈ 0.449 µM)
[23]
  Ratio: 4
[5]
  MIC: 0.5 µg/mL (≈ 0.898 µM)
[6]
  MIC: 16 µg/mL (≈ 28.8 µM)
[7]
  MIC: 1 µg/mL (≈ 1.8 µM)
[8]
  MIC: 1 µg/mL (≈ 1.8 µM)
[9]
  MIC: < 0.25 µg/mL
[24]
  Ratio: 16
[25]
  Ratio: 4
[10]
  MIC: 0.06 µg/mL (≈ 0.108 µM)
[11]
  MIC: 1 µg/mL (≈ 1.8 µM)
[12]
  MIC: < 0.25 µg/mL
[26]
  Ratio: 4
[27]
  Ratio: 4
[28]
  Ratio: 4
[29]
  Ratio: 4
[13]
  MIC: 0.5 µg/mL (≈ 0.898 µM)
[14]
  MIC: 2 µg/mL (≈ 3.59 µM)
[15]
  MIC: 1 µg/mL (≈ 1.8 µM)
[30]
  Ratio: 4
[31]
  Ratio: 4
[16]
  MIC: 0.06 µg/mL (≈ 0.108 µM)
[17]
  MIC: 1 µg/mL (≈ 1.8 µM)
[18]
  MIC: 1 µg/mL (≈ 1.8 µM)
[19]
  MIC: < 0.25 µg/mL
[32]
  Ratio: 4
[33]
  Ratio: 4
[20]
  MIC: 1 µg/mL (≈ 1.8 µM)

## O=C(NCC(=O)N1CCN(c2ccc(N3C[C@H](Cn4ccnn4)OC3=O)cc2F)CC1)c1cccs1
[1]
  MIC: 0.5 µg/mL (≈ 0.974 µM)
[2]
  MIC: 0.5 µg/mL (≈ 0.974 µM)
[3]
  MIC: 8 µg/mL (≈ 15.6 µM)
[4]
  MIC: 1 µg/mL (≈ 1.95 µM)
[5]
  MIC: 1 µg/mL (≈ 1.95 µM)
[6]
  MIC: > 64 µg/mL
[7]
  MIC: 8 µg/mL (≈ 15.6 µM)
[8]
  MIC: 8 µg/mL (≈ 15.6 µM)
[9]
  MIC: 0.5 µg/mL (≈ 0.974 µM)
[10]
  MIC: 0.5 µg/mL (≈ 0.974 µM)
[11]
  MIC: 8 µg/mL (≈ 15.6 µM)
[12]
  MIC: 8 µg/mL
[13]
  MIC: 8 µg/mL (≈ 15.6 µM)
[14]
  MIC: 16 µg/mL (≈ 31.2 µM)
[15]
  MIC: 8 µg/mL (≈ 15.6 µM)
[16]
  MIC: 0.5 µg/mL (≈ 0.974 µM)
[17]
  MIC: 8 µg/mL (≈ 15.6 µM)
[18]
  MIC: 8 µg/mL (≈ 15.6 µM)
[19]
  MIC: 1 µg/mL (≈ 1.95 µM)
[20]
  MIC: 8 µg/mL (≈ 15.6 µM)

Source: ChEMBL document CHEMBL2412955, “Synthesis and antibacterial activities of N-substituted-glycinyl 1H-1,2,3-triazolyl oxazolidinones” (2013)
